# Assays:
# [1] = Elimination rate constant in healthy human plasma at 400 mg, po administered as single dose measured after 120 hrs; format: ADME, organism-based
# [2] = AUC (0 to infinity) in healthy human plasma at 200 mg, po administered as single dose measured after 120 hrs; format: ADME, organism-based; design: dose 200 mg, route oral, time infinity
# How it was run: (§1)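 Healthy adults (6 per dose group) received a single oral suspension after an 8-h fast, with food withheld 4 h. EDTA blood was drawn predose to 120 h. Plasma was protein-precipitated with ACN and assayed by LC-MS/MS (clarithromycin internal standard; range 1–1,000 ng/ml). AUC0-last was computed by linear-up/log-down trapezoid; AUC0-∞ added Clast/λz. Values are noncompartmental means.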
# [3] = Cmax in healthy human plasma at 200 mg, po administered as single dose measured after 120 hrs; format: ADME, organism-based; design: dose 200 mg, route oral
# How it was run: (§2)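 Healthy adults (n = 6 per dose) took a single oral suspension fasted (8 h before, 4 h after). Plasma was sampled from 0.25 to 120 h postdose and quantified by validated LC-MS/MS after acetonitrile precipitation (LLOQ 1 ng/ml). Cmax was read directly from observed concentration–time data; the group mean was reported.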
# [4] = Renal clearance in healthy human assessed as cumulative fraction excreted unchanged in urine at 800 mg, po administered as single dose measured after 48 hrs; format: ADME, organism-based; conditions: read-out: Fraction Recovered in urine
# How it was run: (§3)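 Urine collected predose and over 0–2, 2–4, 4–6, 6–8, 8–12, 12–24 and 24–48 h after a single oral suspension dose, given after an 8-h fast with no food for 4 h after. Volumes measured, stored at −20°C, EDP-420 quantified by LC-MS/MS. fe0-48 = Ae0-48/dose × 100%, where Ae0-48 is the sum of volume × concentration over the intervals. Six active subjects per dose.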
# [5] = Apparent oral clearance in healthy human plasma at 100 mg, po administered as single dose measured after 120 hrs; format: ADME, organism-based
# How it was run: (§4)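 Single oral suspension dose in fasted healthy adults (6 per group). Plasma was collected to 120 h and measured by LC-MS/MS (1–1,000 ng/ml). Apparent oral clearance was dose divided by AUC0-∞ (noncompartmental, linear-up/log-down trapezoid extrapolated with Clast/λz); the mean was reported.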
# [6] = AUC (0 to last) in healthy human plasma at 400 mg, po administered as single dose measured after 120 hrs; format: ADME, organism-based; design: dose 400 mg, route oral, time 0 - last; how it was run: as §1
# [7] = Apparent oral clearance in healthy human plasma at 400 mg, po administered as single dose measured after 120 hrs; format: ADME, organism-based; how it was run: as §4
# [8] = Renal clearance in healthy human assessed as cumulative fraction excreted unchanged in urine at 400 mg, po administered as single dose measured after 48 hrs; format: ADME, organism-based; conditions: read-out: Fraction Recovered in urine; how it was run: as §3
# [9] = Cmax in healthy human plasma at 800 mg, po administered as single dose measured after 120 hrs; format: ADME, organism-based; design: dose 800 mg, route oral; how it was run: as §2
# [10] = Half life in healthy human plasma at 1200 mg, po administered as single dose measured after 120 hrs; format: ADME, organism-based
# [11] = Apparent volume of distribution in healthy human plasma at 1200 mg, po administered as single dose measured after 120 hrs; format: ADME, organism-based
# Homo sapiens [12] = experiment: Toxicity in healthy human assessed as incidence of elevated hepatic transaminase levels at 100 to 1200 mg, po administered as single dose; format: organism-based; conditions: in vivo
# How it was run: (§5)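 Randomized, double-blind, placebo-controlled single ascending dose study with eight subjects per group (6 drug, 2 placebo of microcrystalline cellulose). Subjects were fasted before dosing. Safety labs were done at 120 h, with a full chemistry panel also at 72 and 96 h for the top dose. Final evaluation on day 8–10, with adverse events recorded.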
# [13] = Renal clearance in healthy human assessed as cumulative fraction excreted unchanged in urine at 1200 mg, po administered as single dose measured after 48 hrs; format: ADME, organism-based; conditions: read-out: Fraction Recovered in urine
# How it was run: (§6)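 After a single oral fasted suspension dose in healthy adults (6 per group), urine was collected in intervals to 48 h and measured by LC-MS/MS. fe0-48 = Ae0-48 (summed interval volume × concentration) / dose × 100%; the mean was reported.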
# [14] = AUC (0 to infinity) in healthy human plasma at 1200 mg, po administered as single dose measured after 120 hrs; format: ADME, organism-based; design: dose 1200 mg, route oral, time infinity; how it was run: as §1
# Homo sapiens [15] = experiment: Toxicity in healthy human assessed as changes in gamma-glutamyl transpeptidase level at 100 to 1200 mg, po administered as single dose; format: organism-based; conditions: in vivo; how it was run: as §5
# [16] = Half life in healthy human plasma at 100 mg, po administered as single dose measured after 120 hrs; format: ADME, organism-based
# Homo sapiens [17] = experiment: Toxicity in healthy human assessed as changes in direct and total bilirubin level at 100 to 1200 mg, po administered as single dose; format: organism-based; conditions: in vivo; how it was run: as §5
# Streptococcus pyogenes = experiment: Antimicrobial activity against Streptococcus pyogenes; format: functional
# [18] = Renal clearance in healthy human assessed as cumulative fraction excreted unchanged in urine at 200 mg, po administered as single dose measured after 48 hrs; format: ADME, organism-based; conditions: read-out: Fraction Recovered in urine; how it was run: as §6
# Homo sapiens [19] = experiment: Renal clearance in healthy human assessed as cumulative amount excreted in urine at 400 mg, po administered as single dose measured after 48 hrs; format: ADME, organism-based; conditions: in vivo
# How it was run: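 Healthy adults (6 per dose) received a single fasted oral suspension dose. Urine was collected predose and over 0–2, 2–4, 4–6, 6–8, 8–12, 12–24 and 24–48 h intervals, volumes were recorded, and aliquots were stored at −20°C. Samples were assayed by LC-MS/MS. Ae0-48 is the summed volume × concentration over all intervals; the mean was reported.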
# Streptococcus pneumoniae = experiment: Antimicrobial activity against Streptococcus pneumoniae; format: functional
# [20] = Half life in healthy human plasma at 200 mg, po administered as single dose measured after 120 hrs; format: ADME, organism-based
# [21] = Renal clearance in healthy human at 1200 mg, po administered as single dose measured after 48 hrs; format: ADME, organism-based, Kidney; conditions: in vivo, read-out: CL_renal (converted)
# How it was run: (§7)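 Healthy adults (6 active per dose) got a single oral suspension dose after an 8-h fast, with food withheld 4 h. Urine over 0–48 h in intervals and serial EDTA plasma were assayed by validated LC-MS/MS, with plasma calibration from 1 to 1,000 ng/ml. CLR = Ae0-48 (urine volume × concentration summed) divided by plasma AUC0-48.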
# [22] = AUC (0 to infinity) in healthy human plasma at 800 mg, po administered as single dose measured after 120 hrs; format: ADME, organism-based; design: dose 800 mg, route oral, time infinity; how it was run: as §1
# Homo sapiens [23] = experiment: Toxicity in healthy human assessed as changes in vital signs at 100 to 1200 mg, po administered as single dose; format: organism-based; conditions: in vivo
# How it was run: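 Vital signs were taken predose and during an in-house stay (48 h for groups 1–4, 120 h for the top dose). Outpatient visits at 72, 96 and 120 h followed a single fasted oral dose, in a double-blind, placebo-controlled design with 6 active and 2 placebo per group.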
# [24] = Apparent volume of distribution in healthy human plasma at 100 mg, po administered as single dose measured after 120 hrs; format: ADME, organism-based
# [25] = Renal clearance in healthy human at 400 mg, po administered as single dose measured after 48 hrs; format: ADME, organism-based, Kidney; conditions: in vivo, read-out: CL_renal (converted); how it was run: as §7
# [26] = Tmax in healthy human plasma at 400 mg, po administered as single dose measured after 120 hrs; format: ADME, organism-based
# How it was run: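 Fasted healthy adults (n = 6 per group) took one oral suspension dose. Plasma was sampled from predose through 0.25–120 h postdose and measured by validated LC-MS/MS (lower limit 1 ng/ml). Tmax was read directly from observed concentration–time data using actual sampling times and reported as median with range.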
# Legionella sp. = experiment: Antimicrobial activity against Legionella sp.; format: functional
smiles,measurement,setting,value
CC[C@H]1OC(=O)[C@H](C)C(=O)[C@H](C)[C@@H](O[C@@H]2O[C@H](C)C[C@H](N(C)C)[C@H]2O)[C@@]2(C)C[C@@H](C)/C(=N\C(C)=O)[C@H](C)[C@@H](OC/C(=N\OCc3ccc(-n4cccn4)nc3)CO2)[C@]1(C)O [MODITHROMYCIN],k el at 120 h,[1],1.22e-05 s⁻¹
same,AUC(0-inf),[2],7710 ng·h/mL
same,Cmax,[3],360 ng/mL
same,dose excreted at 48 h,[4],11.4%
same,CL/F,[5],485 mL/min
same,AUC(0-t) at 120 h,[6],14300 ng·h/mL
same,CL/F,[7],463 mL/min
same,dose excreted at 48 h,[8],10.5%
same,Cmax,[9],1070 ng/mL
same,half-life,[10],20.1 h
same,Vd/F,[11],909 L
same,Activity,Homo sapiens [12],23%
same,dose excreted at 48 h,[13],5.84%
same,AUC(0-inf),[14],38300 ng·h/mL
same,Activity,Homo sapiens [15],Non-toxic
same,half-life,[16],15.6 h
same,Activity,Homo sapiens [17],Non-toxic
same,Ratio,Streptococcus pyogenes,32
same,dose excreted at 48 h,[18],12.3%
same,Amount Recovered in urine,Homo sapiens [19],41.9 mg
same,MIC,Streptococcus pneumoniae,0.25 µg/mL
same,half-life,[20],15.8 h
same,CL renal at 48 h,[21],41.3 mL/min
same,AUC(0-inf),[22],33900 ng·h/mL
same,Activity,Homo sapiens [23],Non-toxic
same,Vd/F,[24],656 L
same,CL renal at 48 h,[25],58 mL/min
same,Tmax,[26],3.25 h
same,MIC90,Legionella sp.,0.031 µg/mL

# Source: ChEMBL document CHEMBL1649161, “Pharmacokinetics of EDP-420 after ascending single oral doses in healthy adult volunteers” (Antimicrob Agents Chemother, 2009)
